Measurements taken from PubChem BioAssay AID651628 (The Scripps Research Institute Molecular Screening Center, 2012).
Active and inactive are the calls of the source.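 Rule for the calls: active = at least one off-target enzyme showing weaker fluorescent probe labeling in any proteome panel; inactive = no off-target enzyme affected in any panel.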

System: Soluble Proteome
Assay: proteome-wide probe labelling blockade by competitive ABPP – cell lysate, gel-based fluorescence, soluble and membrane fractions, selectivity assay for PAD4 inhibitor project, late-stage follow-up (AID 651628)
Details: MCF7 proteome, CA-Rh gel-based ABPP, anti-target count, at 50 µM, stronger effect = higher value
How it was run: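 System: MCF7 soluble or membrane proteome; amount: proteome protein concentration of 1 mg/ml; technique: in-gel fluorescence after SDS-PAGE; medium: DPBS; controls: DMSO-only reference; doses: compound at 10 or 50 µM; probe or stimulus: Chloroacetamide-rhodamine (CA-Rh) labelling probe, 10 µM; timing: compound pre-incubation 1 h, then probe labelling 1 h, both 25 °C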

Row | SMILES | number of anti-targets
1 | COC(=O)c1cccc(-c2ccc3c(n2)C(=O)C(Br)=CC3=O)n1 | 0 (inactive)
2 | COC1=C(Br)C(=O)c2ncccc2C1=O | > 5 (active)
3 | NC1=CC(=O)c2ccc(-c3cccc(C(=O)O)n3)nc2C1=O | 0 (inactive)
4 | COC1=C(I)C(=O)c2nc(C#N)ccc2C1=O | > 5 (active)
5 | COC(=O)c1nc(C(=O)OC)c(NC(C)=O)c(-c2ccccc2Br)c1C | 0 (inactive)
6 | O=C1C=C(Br)C(=O)c2ncccc21 | > 5 (active)
7 | COC(=O)c1cccc(-c2ccc3c(n2)C(=O)C(N)=CC3=O)n1 | 0 (inactive)
8 | COC1=C(N)C(=O)c2ncccc2C1=O | 0 (inactive)
9 | NC1=CC(=O)c2ccc(-c3ccccn3)nc2C1=O | 0 (inactive)
10 | COC1=C(Br)C(=O)c2nc(-c3ccccn3)ccc2C1=O | > 5 (active)
11 | NC1=CC(=O)c2cccnc2C1=O | 0 (inactive)
12 | COC1=C(N)C(=O)c2nc(-c3nc(C(=O)O)c(C)c(-c4ccc(OC)c(OC)c4O)c3N)ccc2C1=O | 0 (inactive)
13 | COC1=CC(=O)c2nc(C#N)ccc2C1=O | > 5 (active)
14 | O=C1C(O)=C(O)C(=O)c2ncccc21 | 3 (active)
